Compound activity from PubChem.
Compounds with a hit are over-represented: about 2.6% of the library has one in this group of screens.
Runt-CBFb FRET: inhibitors of RUNX1 Runt–CBFb binding, primary screen, biochemical, FRET, Cerulean-Runt, Venus-CBFb, uHTS; hit rate 0.46% among 220,000; inhibition, % at 20 µM; Runt-related transcription factor 1 (Homo sapiens) + Core-binding factor subunit beta …; Cerulean-Runt/Venus-CBFb FRET ratio 530/480, 1 h; AID 1496, 2009;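 active means inhibition over about 50% at 20 µM in the single-dose screen, limit read from the data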;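 further: 0% = DMSO wells and 100% = excess unlabeled CBFb competitor control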
Target sequence (Q01196 whole entry, looked up): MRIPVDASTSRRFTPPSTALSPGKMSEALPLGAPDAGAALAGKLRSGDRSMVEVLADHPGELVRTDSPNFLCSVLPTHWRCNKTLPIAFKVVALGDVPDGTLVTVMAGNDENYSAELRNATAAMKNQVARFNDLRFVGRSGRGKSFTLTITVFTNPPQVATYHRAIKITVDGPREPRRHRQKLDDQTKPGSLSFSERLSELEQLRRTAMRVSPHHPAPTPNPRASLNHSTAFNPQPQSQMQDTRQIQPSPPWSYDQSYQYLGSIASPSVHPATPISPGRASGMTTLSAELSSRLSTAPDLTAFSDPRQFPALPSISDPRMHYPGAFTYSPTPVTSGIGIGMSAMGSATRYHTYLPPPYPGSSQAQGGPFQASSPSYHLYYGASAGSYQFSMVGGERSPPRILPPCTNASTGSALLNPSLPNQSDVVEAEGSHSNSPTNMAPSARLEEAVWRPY
Target sequence (Q13951 whole entry, looked up): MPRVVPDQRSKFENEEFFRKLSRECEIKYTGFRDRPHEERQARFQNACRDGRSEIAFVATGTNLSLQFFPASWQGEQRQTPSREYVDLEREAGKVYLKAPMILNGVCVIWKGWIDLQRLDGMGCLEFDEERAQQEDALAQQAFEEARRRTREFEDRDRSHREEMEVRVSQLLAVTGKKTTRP
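Schedule: protein complex preformed 1 h, compound exposure 1 h, room temperature, dark; test system: Cerulean-labeled Runt domain protein; amount: 100 nM per protein; buffer or medium: Tris 50 mM pH 7.5, KCl, K2SO4, 0.01% BSA; read-out: loss of energy transfer signal; detection: FRET fluorescence; controls: 5 µM unlabeled CBFb as full-inhibition high control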
IMP-1 inh: IMP-1 metallo-beta-lactamase inhibitors, primary screen, biochemical, epi-absorbance readout, Pseudomonas aeruginosa enzyme; metallo-beta-lactamase IMP-1 (Pseudomonas aeruginosa); purified IMP-1, nitrocefin hydrolysis, epi-absorbance fluorescence; inhibition, % at 5.6 µM; hit rate 0.45% among 290,000;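 active means inhibition above the mean plus 3 SD of all compounds in the same screening run, cut at about 4.5% in these data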;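 further: 0% = IMP-1 with DMSO and 100% = DMSO wells lacking enzyme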
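System: purified IMP-1; amount: IMP-1 0.2 nM before substrate addition; compound: single dose, 5.6 µM; times: 25 °C, 15 min preincubation, 25 min reaction; signal: Epi-absorbance via hydrolysed-nitrocefin quenching of white-plate fluorescence, 480/530 nm, EDTA stop; benchmarks: DMSO with and without IMP-1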
VIM-2 inh: VIM-2 metallo-beta-lactamase inhibitors, primary screen, biochemical, epi-absorbance readout, Pseudomonas aeruginosa enzyme; purified VIM-2, nitrocefin hydrolysis, epi-absorbance fluorescence; inhibition, % at 5.6 µM; hit rate 0.89% among 290,000; AID 1527, 2009;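 active means inhibition above the mean of all tested compounds plus 3 SD, cutoff set per screening run, cut at about 7.5% in these data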;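 further: red hydrolysis product quenches plate fluorescence so inhibitors raise well fluorescence; 0% = enzyme with DMSO and 100% = DMSO without enzyme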
Runt-SMMHC FRET: inhibitors of RUNX1 Runt–CBFb-SMMHC binding, primary screen, biochemical, FRET, Cerulean-Runt, Venus-CBFb-SMMHC, uHTS. inhibition, % at 20 µM. Cerulean-Runt/Venus-CBFb-SMMHC FRET ratio 530/480, 1 h. hit rate 0.74% among 220,000. Runt-related transcription factor 1 (Homo sapiens) + Core-binding factor subunit beta …;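 active means mean inhibition across duplicate retests at 20 µM reaching about 50%, limit read from the data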;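 further: 0% = DMSO wells and 100% = wells with excess untagged CBFb-SMMHC; inhibitors lower the FRET ratio by blocking Runt binding to CBFb-SMMHC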
RanGTP-Imp inh: inhibitors of RanGTP-importin-beta interaction, primary screen, biochemical, FRET, CFP-Ran, YFP-importin-beta, homogeneous | Ran GTPase (GTP-bound) - importin-beta complex | cell-free CFP-Ran/YFP-importin-beta FRET ratio | inhibition, % (concentration not given with the values) | hit rate 1.1% among 300,000;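 active means more than half of the replicate wells show a fall in the fluorescence ratio signal beyond about 16%, limit read from the data, passing the limit was not always enough; inconclusive means exactly half of the replicate wells pass the set limit; inactive means fewer than half of replicates pass the limit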;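 further: 0% = DMSO wells and 100% = Ran loaded with GDP instead of GTP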
* hit, by the source's call; ? = inconclusive; / = not tested or not shown; ! = not confirmed by another sample.

SMILES	Runt-CBFb FRET	IMP-1 inh	VIM-2 inh	Runt-SMMHC FRET	RanGTP-Imp inh
c1ccc(-c2cn3nc(-c4ccccc4)cnc3n2)cc1	0.4	-3.2	-3.5	0.1	/
CC[C@H](C)[C@@H](CN[C@H](C)CNC)NCCC(c1ccccc1)c1ccccc1	/	-1.6	-1.7	/	3.7
Cc1ccc(CC(=O)Nc2nncs2)cc1	-2.0	-3.3	-4.6	-1.1	3.7
COc1ccccc1NC(=O)c1ccc(Br)c(S(=O)(=O)N2CCCC2)c1	/	-2.4	-1.8	/	1.8
CCOc1ccc(-c2nnc(-c3cccnc3)o2)cc1OCC	-3.2	-4.2	11.3*	1.4	-4.4
COc1ccc(C2(C)NC(=O)N(CC(=O)Nc3ccc(Br)c(C)c3)C2=O)cc1OC (stereo not drawn)	/	-3.5	-1.1	/	21.3*
Cc1cc(C)c2[nH]c(C(=O)Nc3ccc(F)cc3Br)cc2c1	/	-2.2	0.9	/	4.1
CCN1C(=O)c2cccc3c(S(=O)(=O)NCc4ccccn4)ccc1c23	-20.1	-3.3	-1.1	57.2	22.9*
CCCCCNc1nc(NCCCO)c(C#N)c2c1CN(C)CC2	33.9	-3.9	-1.2	79.2*	146.1*
Cc1ccc(-c2nnc(N3CCCCC3)c3ccccc23)cc1	-0.7	-1.8	1.6	1.8	-3.1
CCOc1ccccc1Nc1nc2ccccc2n1C(C)C	-0.8	-2.0	-0.9	0.9	3.9
CCN1CCN(C(=O)c2ccc(Cl)c(S(=O)(=O)N3CCCCC3)c2)CC1	/	-4.4	-3.9	/	-1.8
COc1ccccc1/C=C/C=c1\sc2nc(=O)c(Cc3ccccc3)nn2c1=O	-0.6	7.9*	0.7	-51.0	1.2
COc1cc(Br)c(CNc2cc(C)ccc2C)cc1OC	/	4.7*	-1.5	/	1.2
Cc1cc(=O)oc2c(C)c(OCC(=O)NC3CC(C)(C)NC(C)(C)C3)ccc12	/	-2.1	5.5	/	0.3
Cc1coc2c(C)c3oc(=O)c(CCC(=O)NCCN4CCOCC4)c(C)c3cc12	/	-1.4	8.2*	/	-0.1
N=c1c(C(=O)NC2CCCC2)cc2c(=O)n3ccccc3nc2n1CCN1CCOCC1	99.2*	-1.5	0.9	76.9*	99.1*
Cn1c(OCc2cccnc2)nc2c1c(=O)n(Cc1ccccc1)c(=O)n2C	0.5	-2.5	8.7*	-0.5	1.3
CCOc1ccc(C2OC34CCCCC3C(C#N)(C#N)C2(C#N)C(=N)O4)cc1OC (stereo not drawn)	24.8	-6.3	-1.2	24.9	45.4*
CCc1ccc2nc(NC(=O)c3ccc(N4C(=O)CCC4=O)cc3)sc2c1	1.2	-1.3	-0.6	0.2	5.8
Cc1ccc(-c2cc(C(=O)NCCCN3CCOCC3)c3ccccc3n2)cc1C	/	-2.7	-1.6	/	-1.0
O=C(CSc1nnc(-c2ccc(F)cc2)o1)Nc1ccc(S(=O)(=O)N2CCCCCC2)cc1	-2.4	1.2	0.5	-1.0	4.5
COc1ccccc1N=C(C)C1=C(O)CSC1=O	8.1	5.6*	-3.0	3.0	3.4
Cc1cccn2c(=O)c3cc(C(=O)NC4CCCC4)c(=N)n(CCc4ccccc4)c3nc12	/	-4.1	3.9	/	178.6*
COc1ccc(S(=O)(=O)N2CCN(C)CC2)cc1NC(=O)c1ccccc1	/	-3.6	-0.8	/	1.1
SMILES	Runt-CBFb FRET	IMP-1 inh	VIM-2 inh	Runt-SMMHC FRET	RanGTP-Imp inh
Cc1ccc(NC(=O)CN2C(=O)S/C(=C\c3ccc(-c4cccc(C(=O)O)c4C)o3)C2=O)cc1	25.0	-2.9	-0.5	-10.2	41.7*
CN=C(Nc1cc(C)nn1CCC#N)c1ccc(F)cc1	-0.8	-2.2	-1.2	-3.6	2.4
Nc1ccc(Sc2ccccc2Cl)nc1	/	/	/	/	1.0
Cc1cc(/C=C2\SC(=S)NC2=O)c(C)n1-c1cccc(O)c1	-6.3	-3.8	-1.9	-24.7	20.4*
COC(=O)[C@H](Cc1c[nH]c2ccccc12)NC(=O)NCc1ccc(OC)cc1	/	-1.0	-3.3	/	0.3
COc1cccc(-c2nc(N3CCCCC3C)c3ccccc3n2)c1O (stereo not drawn)	-1.6	-1.1	-2.0	2.7	-3.4
Cc1ccc2ccc3ccc(C)nc3c2n1	/	-0.3	8.6*	/	1.4
COc1ccc2c(Cl)c(C(=O)N/N=C/c3ccncc3)sc2c1	/	-3.7	1.2	/	0.1
COc1ccc(CCNc2c(C)c(C)nc3ncnn23)cc1	-2.9	-1.8	8.8*	0.1	-0.2
CN(C)CCCC(C)(O)C(C)(C)c1ccccc1 (stereo not drawn)	73.4*	-3.7	-3.1	-2.8	-3.2
N#Cc1cc2ccc(N3CCOCC3)cc2cc1C#N	3.0	0.2	2.6	-10.0	35.3*
CCOc1ccc(N2CSC(=S)N(c3ccc(OCC)cc3)C2)cc1	13.7	4.7*	-2.4	-0.6	2.6
OC1=C(O)c2nc3cc(F)ccc3nc21	-1.6	-2.5	8.2*	-2.6	3.9
O=C(/C=C/c1cccs1)NC1CC1	0.1	-2.8	-2.5	-3.6	21.1*
COc1cccc(C2=NOC(C(=O)N3CCc4ccccc4C3)C2)c1 (stereo not drawn)	/	-4.5	-2.1	-1.5	22.7*
O=C(NCc1ccccc1F)c1ccc2c(c1)OCO2	1.1	1.6	-2.5	0.7	15.9*
Cc1nc2nc(-c3cccnc3)nn2c(C)c1Cl	-1.9	-0.5	10.6*	-0.5	-1.4
O=C(O)CC12CSc3[nH]c(=O)sc3C1c1ccccc1OC2=O (stereo not drawn)	13.0	6.4*	1.4	6.1	-0.2
CCCCc1cc(=O)oc2c(CN(C)C)c(O)ccc12	47.8	-1.3	-1.4	106.8*	9.7
Cc1c(C)c2cc(Cl)c(O)c(CN3CCCCC3)c2oc1=O	35.1	-4.3	0.0	88.7*	?
CCCOC(=O)c1ccc(NC(=O)c2ccccc2OC)cc1	-3.8	-2.7	-3.6	-0.4	-2.9
COCCn1c(-c2ccc3ccccc3c2)nc2c1c(=O)[nH]c(=O)n2CC(C)C	/	-1.7	-4.1	/	3.3
O=c1cc(N2CCOCC2)[nH]c(=O)n1-c1ccc(Cl)cc1	0.4	-4.4	-0.8	1.2	11.3
CCc1c(-c2ccccc2)nc2nc(C)c(C)nn12	-0.2	-2.5	-4.1	-3.9	49.8*
COCCCn1c(=NC(=O)c2ccc3c(c2)OCO3)c(C#N)cc2c(=O)n3cccc(C)c3nc21	126.9*	/	/	154.9*	/
